Test results reported in PMC11364305 (Annals of African Medicine, 2024).
Values after ≈ are worked out from the molar mass of the structure shown. “Also recorded” adds a separate entry of the source. Read-outs that look alike come from different tables or passages of the source.

Experiments:
[1] = test system: C. neoformans (clinical isolate CN); assay: Disc diffusion assay, clinical isolate CN; assay type: cell-based, Cryptococcus neoformans; conditions: 37°C, 48 h, mean±SD; for Diameter of zone of inhibition: 10 μL of essential oil or active compound per disc
In short: (§1)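 Per CLSI M44-A2, modified. Strains were kept on SDA slants at 4°C and subcultured in SDB before use. 100 µl of cell suspension (1.5 × 10^8 cfu/ml) was spread on SDA. Plates got antifungal drug discs (10–20 µg/disc) or 8 mm paper discs soaked with 10 µl of oil or test compound, then incubated at 37°C for 48 h. Inhibition-zone diameter (mm) was recorded in triplicate as mean ± SD.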

C. neoformans MTCC4424 [2] = assay: Disc diffusion assay, MTCC4424; assay type: cell-based, Cryptococcus neoformans; conditions: 37°C, 48 h, mean±SD; for Diameter of zone of inhibition: 10 μL of essential oil or active compound per disc
In short: as §1

[3] = test system: C. neoformans (clinical isolate CN); assay: Broth microdilution MIC/MFC, clinical isolate CN; assay type: cell-based; conditions: Cryptococcus neoformans
C. neoformans MTCC4424 [4] = assay: Broth microdilution MIC/MFC, MTCC4424; assay type: cell-based; conditions: Cryptococcus neoformans; for MFC: MTCC4424
Cytotoxicity = assay type: cell-based; conditions: red blood cell suspension (4% RBC from defibrinated blood), pH 7
[5] = test system: Cryptococcus neoformans test strains (CN and CN MTCC4424); assay: Broth microdilution, text statements for both test strains; assay type: cell-based
[6] = test system: CN and CN MTCC4424 strains; assay: Checkerboard test, text statements for both test strains; assay type: cell-based, Cryptococcus neoformans; conditions: for Interaction with fluconazole: checkerboard, CN and CN MTCC4424
[7] = test system: Cryptococcus neoformans test strains (CN and CN MTCC4424); assay: Disc diffusion, text statements for both test strains; assay type: cell-based; conditions: oils/compounds, against the test strains
In short: as §1

C. neoformans CN = assay: Checkerboard microtiter test with fluconazole, CN; assay type: cell-based, Cryptococcus neoformans; conditions: for MIC: Cryptococcus neoformans, 48 h, read-out: MIC of agent alone; for Lowering of own MIC: in combination with fluconazole, against CN
C. neoformans MTCC4424 [8] = assay: Checkerboard microtiter test with fluconazole, MTCC4424; assay type: cell-based, Cryptococcus neoformans; conditions: for MIC: Cryptococcus neoformans, MTCC4424, 48 h, read-out: MIC of agent alone
red blood cell (RBC) = assay: Cytotoxicity; assay type: cell-based; conditions: 0.1% (v/v) Triton X-100
[9] = Cryptococcus neoformans, MTCC4424, read-out: MIC, oils/compounds, against the test strains
[10] = oils/compounds, against the test strains
[11] = EL-FLC combination (eugenol + fluconazole)
[12] = CD-FLC combination (cinnamaldehyde + fluconazole)

In the case of `CC(C)=CCCC(C)=CC=O` (mixture of isomers) [CT, Citral], the “Diameter of zone of inhibition” value [1] is reported as 25.33±2.05 mm, the “Diameter of zone of inhibition” value (C. neoformans MTCC4424 [2]) is reported as 22.66±1.24 mm and the MIC ([3]; 24 h) is reported as 800 µg/mL. For the same compound, the MIC (C. neoformans MTCC4424 [4]; MTCC4424, 24 h) was 1600 µg/mL, the hemolysis at 2 h, 25 μg/mL (Cytotoxicity) was 1.78 ± 0.16% and the hemolysis at 2 h, 50 μg/mL (Cytotoxicity) was 2.86 ± 0.15%. The hemolysis at 2 h, 100 μg/mL (Cytotoxicity) was 3.8 ± 0.18%, the hemolysis at 2 h, 200 μg/mL (Cytotoxicity) was 4.29 ± 0.12% and the hemolysis at 2 h, 400 μg/mL (Cytotoxicity) was 4.51 ± 0.13%. The hemolysis at 2 h, 800 μg/mL (Cytotoxicity) was 5.98 ± 0.21%, the hemolysis at 2 h, 1600 μg/mL (Cytotoxicity) was 6.96 ± 0.1% and the hemolysis at 2 h, 3200 μg/mL (Cytotoxicity) was 17.6 ± 1.04%. The MIC [5, 9] was 400 to 1600 µg/mL, the “MIC” value [5, 10] was 400 to 1600 µg/mL and the “Reduction of MICs in combination with fluconazole” value (“Reduction of MICs in combination” for short) [6] was “up to 8 fold”. For the same compound, the “Interaction with fluconazole” value [6] was “less synergistic; also recorded: synergy” and the “zone of inhibition” value [7] was greater than 15 mm.
With `C=CCc1ccc(O)c(OC)c1` [EL, Eugenol] the “Diameter of zone of inhibition” value [1] was 22.66±1.24 mm, the “Diameter of zone of inhibition” value (C. neoformans MTCC4424 [2]) was 40.33±1.69 mm and the MIC ([3]; 24 h) was 200 µg/mL (≈ 1220 µM). The MIC (C. neoformans MTCC4424 [4]; MTCC4424, 24 h) was 200 µg/mL (≈ 1220 µM), the hemolysis at 2 h, 25 μg/mL (Cytotoxicity) was 1.65 ± 0.14% and the hemolysis at 2 h, 50 μg/mL (Cytotoxicity) was 1.98 ± 0.09%. The hemolysis at 2 h, 100 μg/mL (Cytotoxicity) was 3.02 ± 0.08%, the hemolysis at 2 h, 200 μg/mL (Cytotoxicity) was 3.72 ± 0.16% and the hemolysis at 2 h, 400 μg/mL (Cytotoxicity) was 4.26 ± 0.16%. For the same compound, the hemolysis at 2 h, 800 μg/mL (Cytotoxicity) was 4.78 ± 0.25%, the hemolysis at 2 h, 1600 μg/mL (Cytotoxicity) was 5.6 ± 0.63% and the hemolysis at 2 h, 3200 μg/mL (Cytotoxicity) was 19 ± 0.3%. The MIC (C. neoformans CN) was 200 µg/mL, the “MIC of agent in combination” value (C. neoformans CN; [11]) was 12.50 µg/mL and the FICI (C. neoformans CN; combination with fluconazole) was 0.187. For the same compound, the “Lowering of own MIC” value (C. neoformans CN) was 8 folds, the MIC (C. neoformans MTCC4424 [8]) was 200 µg/mL and the “MIC of agent in combination” value (C. neoformans MTCC4424 [8]; [11]) was 12.50 µg/mL. The MIC [5, 9] was 200 µg/mL (≈ 1220 µM), the “MIC” value [5, 10] was 100 to 200 µg/mL and the “Reduction of MICs in combination” value [6] was “up to 32 fold”. The “Interaction with fluconazole” value [6] was “synergistic interaction” and the “zone of inhibition” value [7] was greater than 15 mm.
For Triton X-100 [reference compound], the “hemolysis (positive control)” value (red blood cell (RBC)) was 100%.
For `CC(=O)N1CCN(c2ccc(OCC3COC(Cn4ccnc4)(c4ccc(Cl)cc4Cl)O3)cc2)CC1` (stereo not drawn) [KTC, Ketoconazole], the “Diameter of the zone of inhibition” value ([1]; antifungal drugs 10 μg/disc) was 19.33±1.24 mm, the MFC [3] was 0.5 µg/mL (≈ 0.941 µM) and the MIC ([3]; 48 h) was 0.25 µg/mL (≈ 0.47 µM). It also gave an MFC (C. neoformans MTCC4424 [4]) of 128 µg/mL (≈ 241 µM) and an MIC (C. neoformans MTCC4424 [4]; MTCC4424, 48 h) of 64 µg/mL (≈ 120 µM).
For `CC(C)=CCC/C(C)=C/CO` [GR, Geraniol], the “Diameter of zone of inhibition” value [1] was 19.33±1.24 mm, the “Diameter of zone of inhibition” value (C. neoformans MTCC4424 [2]) was 19.33±1.24 mm and the MIC ([3]; 24 h) was 400 µg/mL (≈ 2590 µM). For the same compound, the MIC (C. neoformans MTCC4424 [4]; MTCC4424, 24 h) was 800 µg/mL (≈ 5190 µM), the hemolysis at 2 h, 25 μg/mL (Cytotoxicity) was 1.33 ± 0.17% and the hemolysis at 2 h, 50 μg/mL (Cytotoxicity) was 2.16 ± 0.25%. For the same compound, the hemolysis at 2 h, 100 μg/mL (Cytotoxicity) was 2.31 ± 0.26%, the hemolysis at 2 h, 200 μg/mL (Cytotoxicity) was 2.87 ± 0.23% and the hemolysis at 2 h, 400 μg/mL (Cytotoxicity) was 3.36 ± 0.18%. For the same compound, the hemolysis at 2 h, 800 μg/mL (Cytotoxicity) was 3.85 ± 0.11%, the hemolysis at 2 h, 1600 μg/mL (Cytotoxicity) was 4.74 ± 0.34% and the hemolysis at 2 h, 3200 μg/mL (Cytotoxicity) was 14.3 ± 0.23%. For the same compound, the MIC [5, 9] was 400 to 1600 µg/mL (≈ 2590 to 10400 µM), the “MIC” value [5, 10] was 400 to 1600 µg/mL and the “Reduction of MICs in combination” value [6] was “up to 8 fold”. The “Interaction with fluconazole” value [6] was “synergy” and the “zone of inhibition” value [7] was greater than 15 mm.
`CCC(C)n1ncn(-c2ccc(N3CCN(c4ccc(OCC5COC(Cn6cncn6)(c6ccc(Cl)cc6Cl)O5)cc4)CC3)cc2)c1=O` (stereo not drawn) [ITC, Itraconazole] showed an MFC [3] of 128 µg/mL (≈ 181 µM), an MIC ([3]; 48 h) of 64 µg/mL (≈ 90.7 µM) and an MFC (C. neoformans MTCC4424 [4]) of 256 µg/mL (≈ 363 µM). For the same compound, the MIC (C. neoformans MTCC4424 [4]; MTCC4424, 48 h) was 128 µg/mL (≈ 181 µM) and the “MIC range (resistance to azoles)” value ([5]; antifungal drugs, both test strains) was 64 to 256 µg/mL.
With `O=C/C=C/c1ccccc1` [CD, Cinnamaldehyde] the “Diameter of zone of inhibition” value [1] was 48.33±3.39 mm, the “Diameter of zone of inhibition” value (C. neoformans MTCC4424 [2]) was 45.66±2.49 mm and the MIC ([3]; 24 h) was 100 µg/mL (≈ 757 µM). It also gave an MIC (C. neoformans MTCC4424 [4]; MTCC4424, 24 h) of 100 µg/mL (≈ 757 µM), a hemolysis at 2 h, 25 μg/mL (Cytotoxicity) of 1.84 ± 0.19% and a hemolysis at 2 h, 50 μg/mL (Cytotoxicity) of 2.87 ± 0.07%. It also gave a hemolysis at 2 h, 100 μg/mL (Cytotoxicity) of 3.39 ± 0.12%, a hemolysis at 2 h, 200 μg/mL (Cytotoxicity) of 3.96 ± 0.05% and a hemolysis at 2 h, 400 μg/mL (Cytotoxicity) of 4.4 ± 0.17%. It also gave a hemolysis at 2 h, 800 μg/mL (Cytotoxicity) of 5.06 ± 0.2%, a hemolysis at 2 h, 1600 μg/mL (Cytotoxicity) of 6.22 ± 0.19% and a hemolysis at 2 h, 3200 μg/mL (Cytotoxicity) of 18.1 ± 0.4%. The “MIC of agent in combination” value (C. neoformans CN; [12]) was 12.50 µg/mL, the MIC (C. neoformans CN) was 100 µg/mL and the “Lowering of own MIC” value (C. neoformans CN) was 8 folds. For the same compound, the “MIC of agent in combination” value (C. neoformans MTCC4424 [8]; [12]) was 12.50 µg/mL, the MIC (C. neoformans MTCC4424 [8]) was 100 µg/mL and the MIC [5, 9] was 100 µg/mL (≈ 757 µM). The “MIC” value [5, 10] was 100 to 200 µg/mL, the “Reduction of MICs in combination” value [6] was “up to 32 fold” and the “Interaction with fluconazole” value [6] was “synergistic interaction”. The “zone of inhibition” value [7] was greater than 15 mm.
For `OC(Cn1cncn1)(Cn1cncn1)c1ccc(F)cc1F` [FLC, Fluconazole, reference compound], the “Diameter of the zone of inhibition” value (C. neoformans MTCC4424 [2]; antifungal drugs 10 μg/disc) was 14.33±1.24 mm, the MFC [3] was 256 µg/mL (≈ 836 µM) and the MIC ([3]; 48 h) was 128 µg/mL (≈ 418 µM). The MFC (C. neoformans MTCC4424 [4]) was 32 µg/mL (≈ 104 µM), the MIC (C. neoformans MTCC4424 [4]; MTCC4424, 48 h) was 8 µg/mL (≈ 26.1 µM) and the “MIC of agent in combination” value (C. neoformans CN; [12]) was 8 µg/mL. For the same compound, the MIC (C. neoformans CN) was 128 µg/mL, the “MIC of agent in combination” value (C. neoformans CN; [11]) was 8 µg/mL and the “MIC of agent in combination” value (C. neoformans MTCC4424 [8]; [12]) was 1 µg/mL. For the same compound, the MIC (C. neoformans MTCC4424 [8]) was 8 µg/mL, the “MIC of agent in combination” value (C. neoformans MTCC4424 [8]; [11]) was 1 µg/mL and the “Reduction of MICs in combination” value [6] was “up to 32 fold”.
